Laboratory results as given in ChEMBL document CHEMBL4725347, “Discovery of a Monoiodo Aza-BODIPY Near-Infrared Photosensitizer: in vitro and in vivo Evaluation for Photodynamic Therapy” (J Med Chem, 2020).
Active and inactive are the calls of the source. The calls are words filed in the database; no cut-off is given here.

Experiments:
[1] = Stability of the compound in PBS containing 1% Cremophor EL/1,2-propanediol (10:3, v:v) system assessed as compound degradation under dark condition; type: physicochemical; settings: buffer
[2] = system: HeLa; assay: Phototoxicity against human HeLa cells assessed as reduction in cell viability at 125 nM preincubated for 2 hrs followed by 5.4 to 108 J/cm2 light irradiation and measured after 24 hrs by MTT assay; type: functional, cell-based
[3] = Absorption property of the compound in N,N-dimethylformamide assessed as absorption coefficient by UV-visible spectrophotometric method; type: physicochemical
Procedure, shortened: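 Electronic absorption spectra recorded by UV-visible spectrophotometry at room temperature. Solvents were chloroform, isopropanol, acetonitrile, DMF, and PBS buffer containing 1% Cremophor EL/1,2-propanediol (10:3, v:v). Chloroform data were referenced to the non-halogenated parent dye.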

[4] = Dark toxicity in human HeLa cells assessed as reduction in cell viability after 3 hrs by MTT assay; type: cell-based
Procedure, shortened: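 Compound was formulated with Cremophor EL/1,2-propanediol in PBS, filtered, and its concentration confirmed by UV-Vis. HeLa cells in DMEM with 10% FBS at 37 °C, 5% CO2 were seeded at 3×10^3 cells/well and adhered overnight. Cells were exposed to graded concentrations for 3 h without light, incubated 24 h, then MTT 0.5 mg/mL for 4 h; formazan dissolved in DMSO, A490 read.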

[5] = Emission property of the compound in chloroform assessed as maximum emission wavelength by fluorescence spectrophotometric method; type: physicochemical
Procedure, shortened: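 Fluorescence spectrum recorded in chloroform by fluorescence spectrophotometer at room temperature.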

## COc1ccc(C2=[N+]3C(=Nc4c(-c5ccccc5)cc(-c5ccc(OC)cc5)n4[B-]3(F)F)C(c3ccccc3)=C2I)cc1
[1]
  Stabilty: Unstable
[2]
  Activity: Active
[3]
  Activity: 59300 M⁻¹ cm⁻¹
[4]
  IC50 at 3 h: > 50 µM
[5]
  Activity: 721 nm
